PubChem BioAssay
Activity calls are given as the source filed them.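 How the source made its calls, unless noted: active means Her2 level under about 52% in both replicate screens, with viability over 70% of control (limit read from the data); inconclusive means Her2 under the limit in one screen only, or viability under 70%; inactive means Her2 level above the set limit.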

Experiments:
[1] = Her2 expression decrease, cell viability multiplex – SKBR3 breast tumor cells, AlphaScreen, ATP viability, primary screen (AID 461); conditions: SKBR3 Her2 protein level, 18-24 h, measured here: SKBR3 viability, ATP luminescence, at 10 µM;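 on Her2 level: lower value means less Her2 protein in the cells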;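 on viability: percent of carrier control wells set as 100% viability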
[2] = molecular target: Receptor tyrosine-protein kinase erbB-2 (Homo sapiens) (UniProt P04626); assay: as above; conditions: 18-24 h, at 10 µM, stronger effect = lower value
Chain of Receptor tyrosine-protein kinase erbB-2 (Homo sapiens) (P04626 whole entry, looked up): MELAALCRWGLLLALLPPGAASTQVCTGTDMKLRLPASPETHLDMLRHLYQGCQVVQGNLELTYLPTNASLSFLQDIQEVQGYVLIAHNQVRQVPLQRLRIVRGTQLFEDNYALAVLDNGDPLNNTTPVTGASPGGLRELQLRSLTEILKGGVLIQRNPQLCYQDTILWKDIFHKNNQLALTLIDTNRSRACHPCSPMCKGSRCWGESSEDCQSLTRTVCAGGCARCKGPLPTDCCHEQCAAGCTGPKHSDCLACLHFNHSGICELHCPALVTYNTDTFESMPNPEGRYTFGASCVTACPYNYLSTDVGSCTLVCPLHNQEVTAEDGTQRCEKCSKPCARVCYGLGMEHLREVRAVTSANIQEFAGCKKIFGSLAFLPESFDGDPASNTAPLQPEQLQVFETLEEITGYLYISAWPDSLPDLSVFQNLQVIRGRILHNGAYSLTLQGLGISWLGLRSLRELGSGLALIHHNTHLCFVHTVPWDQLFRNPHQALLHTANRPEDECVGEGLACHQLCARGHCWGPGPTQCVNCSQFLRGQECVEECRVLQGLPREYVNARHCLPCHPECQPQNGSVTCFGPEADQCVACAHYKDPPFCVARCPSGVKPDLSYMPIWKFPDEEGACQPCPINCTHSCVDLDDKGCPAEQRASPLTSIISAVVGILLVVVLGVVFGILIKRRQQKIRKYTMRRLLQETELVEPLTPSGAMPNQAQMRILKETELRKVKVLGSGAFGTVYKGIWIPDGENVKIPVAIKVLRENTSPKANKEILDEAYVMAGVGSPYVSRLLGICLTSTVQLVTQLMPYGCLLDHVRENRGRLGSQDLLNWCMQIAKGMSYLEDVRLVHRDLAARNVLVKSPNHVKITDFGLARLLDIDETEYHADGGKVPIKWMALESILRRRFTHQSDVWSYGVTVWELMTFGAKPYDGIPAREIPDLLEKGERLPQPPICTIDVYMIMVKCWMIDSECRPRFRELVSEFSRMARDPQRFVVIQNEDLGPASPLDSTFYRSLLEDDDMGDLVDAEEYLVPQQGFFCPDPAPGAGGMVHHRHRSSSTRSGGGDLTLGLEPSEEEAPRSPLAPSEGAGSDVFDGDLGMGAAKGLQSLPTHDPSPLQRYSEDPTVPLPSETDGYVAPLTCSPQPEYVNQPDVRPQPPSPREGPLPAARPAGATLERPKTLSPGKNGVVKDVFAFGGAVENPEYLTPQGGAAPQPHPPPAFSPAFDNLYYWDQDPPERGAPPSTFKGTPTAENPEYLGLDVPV

[3] = reduced viability of SK-BR-3 breast cancer cells – cell-based, 24 h, human, pilot screen (AID 572;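 active means viability at or below 10% of carrier control in both of two separate runs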;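 further: compound exposure lasted between 18 and 24 h rather than exactly 24 h; 100% = carrier-treated control wells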); conditions: SK-BR-3 viability, CellTiter-Glo luminescence, at 10 µM, stronger effect = lower value
[4] = HUVEC growth inhibition – cell-based, human, primary screen (AID 575;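 active means viability at or below 30% in both replicate assays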;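 further: 100% = median of untreated cell wells with 0.1% DMSO on each plate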); conditions: HUVEC proliferation, CellTiter-Glo luminescence, 72 h; at 10 µM; stronger effect = lower value
How it was run: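 material = primary HUVEC, no more than 12 passages | input = 1250 cells per well | controls = vehicle and MePR control wells | measured by = CTG luminescence | times = 72 h compound incubation | format = collagen-coated 384-well format | read-out = % viability vs DMSO wells | doses = single 10 µM dose, 0.1% DMSO, from 5x medium stock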

[5] = H69AR cell proliferation blockers – human, duplicate replicates, primary screen (AID 580;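 active means viability at or under a set limit in both replicates, limit being median viability minus 3 SD, cut at about 48% in these data, passing the limit was not always enough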;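 further: 100% = mean luminescence of untreated wells and 0% = no signal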); conditions: H69AR lung tumor cells viability, ATP luminescence, 72 h; at 10 µM; stronger effect = lower value
[6] = MRP1 drug-resistance reversers in H69AR cells – cell-based, doxorubicin co-treatment, pilot screen (AID 601;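 active means viability loss from added drug above about 55%, and viability with drug at most 40%, in both replicates, limit read from the data, passing the limit was not always enough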); conditions: CellTiter-Glo, 72 h, at 10 µM; for differential viability (reversal): stronger effect = higher value
[7] = yeast transport mutant growth inhibition pilot in 384-well plates, post-Golgi transport modulator project (AID 636; in the data active means inhibition above about 31%); conditions: absorbance 615 nm, about 18 h, stronger effect = higher value
[8] = growth suppression of yeast trafficking mutant, preliminary HTS, modulators of trafficking downstream of Golgi apparatus project, 1536-format plate, OD 615 nm (AID 637; in the data active means inhibition above about 30%); conditions: yeast transport mutant growth, absorbance 615 nm, 18 h; stronger effect = higher value
[9] = H69AR cells + 2 uM doxorubicin, measured here: viability with 2 uM doxorubicin, stronger effect = lower value
[10] = H69AR cells, compound alone cytotoxicity

Structure (SMILES) | viability [1] [%] | Her2 level [2] | viability [3] | viability [4] | viability [5] | differential viability (reversal) ([6]; H69AR cells + 2 uM doxorubicin) | viability [6, 9] [%] | viability [6, 10] [%] | inhibition [7] | inhibition [8]
COc1ccc(NC(=O)C(C)NS(=O)(=O)c2ccccc2)cc1Cl (stereo not given) | 92 | 99% (inactive) | 92% (inactive) | 98.4% (inactive) | 97.7% (inactive) | 6.73% (inactive) | 91 | 97.7 | -3.87% (inactive) | -6.19% (inactive)
Cc1nc2ccccc2cc1O | 133 | 104% (inactive) | 133% (inactive) | 85.9% (inactive) | 92% (inactive) | -16.9% (inactive) | 109 | 92 | -6.05% (inactive) | 13.1% (inactive)
Cn1c(=O)c2c(nc(CN3CCOCC3)n2CC(O)CO)n(C)c1=O (stereo not given) | 111 | 107% (inactive) | 111% (inactive) | 104% (inactive) | 86.2% (inactive) | -4.93% (inactive) | 91.1 | 86.2 | -3.9% (inactive) | 2.46% (inactive)
O=C(C1CCN(S(=O)(=O)c2cccnc2)CC1)N1CCN(c2ccc(Cl)cc2)CC1 | 84 | 81% (inactive) | 84% (inactive) | 70.2% (inactive) | 89.7% (inactive) | 18.8% (inactive) | 70.9 | 89.7 | -2.11% (inactive) | -4.44% (inactive)
CCOCCCNC(=O)c1c[nH]c2ccc(S(=O)(=O)Nc3cccc(OC)c3)cc2c1=O | 108 | 106% (inactive) | 108% (inactive) | 83.4% (inactive) | 99.9% (inactive) | 6.57% (inactive) | 93.3 | 99.9 | -5.66% (inactive) | -8.71% (inactive)
CCOC(=O)c1c(C)[nH]c(C=Nc2ccccc2)c1O | 94 | 91.5% (inactive) | 94% (inactive) | 106% (inactive) | 101% (inactive) | 10.2% (inactive) | 90.8 | 101 | -4.13% (inactive) | 11.4% (inactive)
COc1ccccc1C(=O)N1CCN=C1SCc1cccnc1 | 102 | 103% (inactive) | 102% (inactive) | 97.5% (inactive) | 96.8% (inactive) | 11.6% (inactive) | 85.3 | 96.8 | -3.65% (inactive) | -2.06% (inactive)
Cc1nc2c(o1)CCc1ccccc1C2O (stereo not given) | 96 | 91% (inactive) | 96% (inactive) | 93.9% (inactive) | 94.4% (inactive) | -5.3% (inactive) | 99.7 | 94.4 | -4% (inactive) | -2.95% (inactive)
COc1ccccc1C1C(C(C)=O)=C(O)C(=O)N1CCc1ccccc1 (stereo not given) | 93.5 | 102% (inactive) | 93.5% (inactive) | 98.1% (inactive) | 104% (inactive) | 9.69% (inactive) | 94.5 | 104 | -5.07% (inactive) | 3.87% (inactive)
COc1ccc(-n2c(SCc3ccc(C#N)cc3)nnc2-c2ccccn2)cc1 | 82.5 | 91.5% (inactive) | 82.5% (inactive) | 120% (inactive) | 96.3% (inactive) | 11.2% (inactive) | 85 | 96.3 | -7.16% (inactive) | -5.56% (inactive)
COCCNc1nc(C(C)(C)C)nc2c1nnn2Cc1ccccc1Cl | 87 | 86.5% (inactive) | 87% (inactive) | 119% (inactive) | 96.1% (inactive) | 1.67% (inactive) | 94.4 | 96.1 | -0.66% (inactive) | -3.33% (inactive)
O=C(Cn1cccc1C(=O)c1ccccc1)NCCN1CCOCC1 | 98 | 89.5% (inactive) | 98% (inactive) | 111% (inactive) | 90% (inactive) | 2.57% (inactive) | 87.4 | 90 | -0.79% (inactive) | 0.97% (inactive)
COc1ccccc1N1C(=O)c2ccccc2NC1c1ccncc1 (stereo not given) | 104 | 100% (inactive) | 104% (inactive) | 101% (inactive) | 104% (inactive) | 9.81% (inactive) | 94 | 104 | -1.51% (inactive) | -7.14% (inactive)
Cc1cc(C)n(-c2nc(C)nc3sc4c(c23)CCC(C)C4)n1 (stereo not given) | 92.5 | 108% (inactive) | 92.5% (inactive) | 80.8% (inactive) | 96.4% (inactive) | -0.45% (inactive) | 96.8 | 96.4 | -1.04% (inactive) | -13.8% (inactive)
CS(=O)(=O)N1CCN(c2ccccc2NC(=O)c2ccc(-c3ccc(Cl)cc3Cl)o2)CC1 | 78.5 | 96.5% (inactive) | 78.5% (inactive) | 76.7% (inactive) | 86.4% (inactive) | 10.2% (inactive) | 76.2 | 86.4 | -2.93% (inactive) | -3.49% (inactive)
